Results of several laboratories.
Protocols differ between the studies behind these lines.
Target: Calcium-dependent protein kinase 1 (CDPK1, Plasmodium falciparum, UniProt P62344)

Compound	assay	setting	measurement	value
COc1ccnn2ncc(-c3ccnc(N(C)C)n3)c12	binding	1 µM	remaining binding	81%
Cc1ccc(C(=O)Nc2ccc(CN3CCN(C)CC3)c(C(F)(F)F)c2)cc1C#Cc1cnc2cccnn12	enzyme activity, inhibitor	23.5 nM	remaining activity	16%
Nc1ncnc2occ(-c3ccc(NC(=O)Nc4cc(C(F)(F)F)ccc4F)cc3)c12	cell-free assay, inhibitor	20 µM	remaining signal	1.2%
C[C@@H]1CCN(c2nccc(-c3cnn4ncccc34)n2)C1	binding	1 µM	remaining binding	85%
C=CC(=O)N1CCC(C(=O)NCC(=O)N2CCN(c3nc(-c4cnc(N)nc4C(F)F)nc(N4CCOCC4)n3)CC2)CC1	binding, competition with immobilised ligand	1 µM	remaining binding	81%
CCN1CCN(Cc2ccc(C(=O)Nc3ccc(C)c(Oc4ccc5c(c4)CC(=O)N5)c3)cc2C(F)(F)F)CC1	binding, competition with immobilised ligand	1 µM	remaining binding	68%
O=C(NCC1CCOCC1)c1n[nH]cc1NC(=O)c1c(F)cccc1F	binding, competition with immobilised ligand	1 µM	remaining binding	83%
FC(F)(F)Oc1cccc(-c2cnc3ccc(-c4ccncc4)nn23)c1	binding, competition with immobilised ligand	5 µM	remaining binding	4.5%
N[C@@H]1CCN(c2nccc(-c3cnn4ncccc34)n2)C1	binding	1 µM	remaining binding	91%
CNC(=O)[C@@H]1CC[C@@H](n2c(-c3ccc4cnccc4c3)nc3ccc(C(=O)NCc4cccc(C(N)=O)c4)cc32)C1	binding, competition with immobilised ligand	1 µM	remaining binding	99%
c1cncc(-c2cccc(Nc3nccc(NC4CCCCC4)n3)c2)c1	binding, competition with immobilised ligand	10 µM	remaining binding	24%
Nc1ncc2c(n1)-c1c([nH]c3ccc(C#CC4CC4)cc13)CCCC2	binding, competition with immobilised ligand	1 µM	remaining binding	79%
Cc1nn(C)cc1-c1nc2c(N3CCN(Cc4ccc(Cl)cc4)CC3)c(Cl)cnc2[nH]1	binding, competition with immobilised ligand	1 µM	remaining binding	100%
O=C(Nc1c[nH]nc1C(=O)NC1CCNCC1)c1cc(F)cc(F)c1	binding, competition with immobilised ligand	1 µM	remaining binding	89%
COc1cnc(Nc2cccc(S(N)(=O)=O)c2)nc1N1CCN(c2ccccc2)CC1	binding, competition with immobilised ligand	1 µM	remaining binding	86%
